{
  "source": "ChEMBL document CHEMBL1134471",
  "about": "“Antimycobacterial activity of substituted isosteres of pyridine- and pyrazinecarboxylic acids. 2” (2001)",
  "note": "Values joined by “and” are separate entries in the source; they are usually repeats but may differ in a detail not shown here. Equal values may be shown once.",
  "data": [
    {"system": "Mycobacterium tuberculosis", "assay": "Minimum inhibitory concentration against Mycobacterium tuberculosis H37Rv (ATCC 27294) in BACTEC 6A medium", "type": "functional", "summary_of_the_method": "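M. tuberculosis H37Rv ATCC 27294 tested in the BACTEC 460 radiometric system in BACTEC 6A medium. Percent inhibition = 1 − (growth index of test sample / growth index of control) × 100. MIC taken as the lowest concentration inhibiting 99% of the inoculum.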", "values": [
      {"smiles": "CC(C)(C)C(=O)OCn1c(-c2cccnc2)noc1=O", "MIC": "100 µM and 28 µg/mL"},
      {"smiles": "Sc1nc(-c2cnccn2)no1", "MIC": "1600 µM and 288 µg/mL"},
      {"smiles": "Oc1nc(-c2ccncc2)no1", "MIC": "> 1600 µM and > 261 µg/mL"},
      {"smiles": "O=c1oc(-c2cccnc2)ns1", "MIC": "25 µM and 4.5 µg/mL"},
      {"smiles": "Oc1nc(-c2cnccn2)no1", "MIC": "800 µM and 131 µg/mL"},
      {"smiles": "Sc1nc(-c2cccnc2)no1", "MIC": "> 1600 µM and > 286 µg/mL"},
      {"smiles": "NC(=O)c1cnccn1", "note": "[PYRAZINAMIDE]", "MIC": "400 µM and 49 µg/mL"},
      {"smiles": "Sc1nc(-c2ccncc2)no1", "MIC": "> 1600 µM and > 286 µg/mL"},
      {"smiles": "CC(C)(C)C(=O)OCn1nnnc1-c1cnccn1", "MIC": "50 µM and 13 µg/mL"},
      {"smiles": "Oc1nc(-c2cccnc2)no1", "MIC": "> 1600 µM and > 261 µg/mL"},
      {"smiles": "O=c1oc(-c2ccncc2)ns1", "MIC": "50 µM and 9 µg/mL"},
      {"smiles": "CC(C)(C)C(=O)OCn1c(-c2cnccn2)noc1=O", "MIC": "200 µM and 56 µg/mL"},
      {"smiles": "CC(C)(C)C(=O)OCSc1nc(-c2ccncc2)no1", "MIC": "200 µM and 59 µg/mL"},
      {"smiles": "CC(C)(C)C(=O)OCSc1nc(-c2cnccn2)no1", "MIC": "400 µM and 118 µg/mL"},
      {"smiles": "NNC(=O)c1ccncc1", "note": "[ISONIAZID]", "MIC": "0.15 µM and 0.018 µg/mL"},
      {"smiles": "O=c1oc(-c2cnccn2)ns1", "MIC": "25 µM and 4.5 µg/mL"},
      {"smiles": "CC(C)(C)C(=O)OCn1c(-c2ccncc2)noc1=O", "MIC": "50 µM and 14 µg/mL"},
      {"smiles": "CC(C)(C)C(=O)OCSc1nc(-c2cccnc2)no1", "MIC": "200 µM and 59 µg/mL"}
    ]}
  ]
}
